15 compounds from PMC7103123 (Toxicology and Applied Pharmacology, 2017) can be followed below.

Data set [1] has as its system TGEV. The data set can be described thus: Anti-TGEV IC50 of cardenolides alone or combined with aldosterone or Db cAMP. In kind it is cell-based, porcine transmissible gastroenteritis virus. Conditions: Fig. 4D-c.
Data set [2] has as its system TGEV. The data set can be described thus: Effect of Na^+/K^+-ATPase activators on TGEV activity in ST cells. Format: cell-based, porcine transmissible gastroenteritis virus. The note with it: Fig. 4D-b.
Data set [3] deals with Na^+/K^+-ATPase. The data set can be described thus: Na^+/K^+-ATPase protein level in ST cells. In kind it is cell-based, swine. Conditions: Fig. 4D-a.
The nature of data set [4]: Cytotoxicity assay in TGEV infected ST cells. In kind it is cell-based, swine. Conditions: swine. In short, it runs like this: (§1)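 Cytotoxicity is measured in TGEV-infected ST cells in parallel with the immunofluorescence replication assay, with compound pretreatment for 1 h. CC50 is read at 6 h.p.i. Means ± S.D. come from 3–5 independent experiments, each in duplicate.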

The subject of data set [5] is caspase-3 activation in TGEV infected ST cells. Put plainly: Western blot for TGEV induced caspase-3 activation in ST cells. In kind it is cell-based, swine. Conditions: 1 μM, 18 h.p.i. The essentials: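 TGEV-infected swine testicular (ST) cells were treated with test compound at the indicated concentrations and harvested at 18 h post-infection. Lysates were analysed by western blot with antibodies against caspase-3 to detect its activation, plus TGEV N protein and β-actin as the loading control. A reference anti-TGEV compound served as the positive control.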

Data set [6] deals with TGEV N protein. The data set can be described thus: Western analysis for TGEV N protein expression in infected ST cells. Format: cell-based, porcine transmissible gastroenteritis virus. The essentials:
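Western blot for TGEV N protein in infected ST cells. In the titer-linked set, compound is added 1 h before TGEV (0.01 MOI), with 22 h incubation at 37 °C. Adherent cells are harvested for blotting while supernatants go to titration. Three or more independent experiments.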

The subject of data set [7] is TGEV. Put plainly: Cytopathic effect assay in TGEV infected ST cells. Format: cell-based, porcine transmissible gastroenteritis virus. The note with it: 1 μM, TGEV 3.5 MOI, 18 h.p.i. The essentials:
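ST cells are pretreated with test compound for 1 h, then TGEV-infected at MOI 3.5, with mock-infected controls. At 18 h.p.i., cytopathic effect (rounding, enlargement, syncytia, detachment) is scored and viability is measured by MTS. Survival is compared with vehicle-treated infected cells by Student t-test. Three independent experiments.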

Data set [8] has as its system ST cells. The data set can be described thus: Cytotoxicity assay in TGEV infected ST cells. Format: cell-based, swine. The note with it: read-out: ST CC50; cytotoxicity in TGEV infected ST cells at 6 h.p.i. The essentials:
as §1

Where only a bound is given, the exact number is not on record here.

For the compound `C[C@]12CCC(=O)C=C1CC[C@@H]1[C@@H]2[C@@H](O)C[C@]2(C=O)[C@@H](C(=O)CO)CC[C@@H]12` [Aldosterone, aldosterone], the “effect on anti-TGEV activity of cardenolides” value in data set [1] is recorded as “able to antagonize”. The “infectivity of TGEV” value in data set [2] was “increased the infectivity”. For the same compound, in data set [3], the “Na^+/K^+-ATPase protein level in ST cells” value was “moderately augmented”.
In the case of `CCCC(=O)Nc1ncnc2c1ncn2[C@@H]1O[C@@H]2COP(=O)([O-])O[C@H]2[C@H]1OC(=O)CCC.[Na+]` [Db cAMP, N6,2′-O-Dibutyryladenosine 3′,5′-cyclic monophosphate sodium salt], the “effect on anti-TGEV activity of cardenolides” value in data set [1] is given as “able to antagonize”. In data set [2], the “infectivity of TGEV” value is “increased the infectivity”. In data set [3], the “Na^+/K^+-ATPase protein level in ST cells” value is reported as “moderately augmented”.
`C[C@]12CC[C@H](O)C[C@H]1CC[C@@H]1[C@@H]2CC[C@]2(C)[C@@H](C3=CC(=O)OC3)CC[C@]12O` [Digitoxigenin, digitoxigenin] came in with a CC50 at 6 h post infection in data set [4] above 10 µM.
Take `C[C@H]1O[C@@H](O[C@H]2[C@@H](O)C[C@H](O[C@H]3[C@@H](O)C[C@H](O[C@H]4CC[C@@]5(C)[C@H](CC[C@@H]6[C@@H]5CC[C@]5(C)[C@@H](C7=CC(=O)OC7)CC[C@]65O)C4)O[C@@H]3C)O[C@@H]2C)C[C@H](O)[C@@H]1O` [Digitoxin, digitoxin]: the CC50 at 6 h post infection in data set [4] was above 10 µM. Moreover, the “protection against caspase-3 activation” value in data set [5] is recorded as “strong protection”.
`C[C@H]1O[C@@H](O[C@H]2[C@@H](O)C[C@H](O[C@H]3[C@@H](O)C[C@H](O[C@H]4CC[C@@]5(C)[C@H](CC[C@@H]6[C@@H]5C[C@@H](O)[C@]5(C)[C@@H](C7=CC(=O)OC7)CC[C@]65O)C4)O[C@@H]3C)O[C@@H]2C)C[C@H](O)[C@@H]1O` [Digoxin, digoxin] displayed a CC50 at 6 h post infection in data set [4] above 10 µM.
With `CO[C@H]1C[C@H](O[C@H]2CC[C@@]3(C)[C@H](CC[C@@H]4[C@@H]3CC[C@]3(C)[C@@H](C5=CC(=O)OC5)[C@@H](OC(C)=O)C[C@]43O)C2)O[C@@H](C)[C@@H]1O` [Oleandrin, oleandrin], in data set [4], the cytotoxic concentration (CC50) at 6 h post infection is above 10 µM. The “N protein expression in TGEV infected ST cells” value in data set [6] (TGEV 0.01 MOI, 22 h.p.i. (Fig. 3B)) is on record as “dose dependant manner”. Also, in data set [6] (various doses (Fig. 1D)), the “N protein expression by western analyses in TGEV infected ST cells” value is “dose dependent manner of decreases”. For the same compound, the “protection against caspase-3 activation” value in data set [5] is given as “strong protection”.
In the case of `C[C@@H]1O[C@@H](O[C@H]2C[C@@H](O)[C@]3(CO)[C@H]4[C@H](O)C[C@]5(C)[C@@H](C6=CC(=O)OC6)CC[C@]5(O)[C@@H]4CC[C@]3(O)C2)[C@H](O)[C@H](O)[C@H]1O` [Ouabain, ouabain], in data set [4], the CC50 at 6 h post infection is above 10 µM. In addition, the “protection against caspase-3 activation” value in data set [5] was “strong protection”.
As for `COc1cc2c3c(c4cc(OC)c(OC)cc4c2cc1OC)CN1CCC[C@@H]1C3` [Tylophorine], in data set [4], the CC50 at 6 h post infection was above 10 µM. For the same compound, the “protection against cytopathic effect” value in data set [7] is reported as “displayed protection”.
On to Reevesioside B, for which the half-maximal cytotoxic concentration (CC50) in data set [8] is above 50 µM.
For the compound Reevesioside C, the CC50 in data set [8] is above 50 µM.
Take Reevesioside D: the CC50 in data set [8] was above 50 µM.
Regarding Reevesioside E, in data set [8], the CC50 is above 50 µM.
Reevesioside F: in data set [8], the CC50 was above 10 µM. The “protection against caspase-3 activation” value in data set [5] was “strong protection”.
On to Reevesioside H /epi-Reevesioside H, for which the CC50 in data set [8] was above 50 µM.
On the same count and under the same terms, for Reevesioside I /epi-Reevesioside I the value was above 50 µM.
